The values that follow come from ChEMBL document CHEMBL4052588, “Design of a Biased Potent Small Molecule Inhibitor of the Bromodomain and PHD Finger-Containing (BRPF) Proteins Suitable for Cellular and in Vivo Studies” (J Med Chem, 2017).

pIC50, pKd: −log10 of the molar value. In brackets after ≈: the same amount, converted by molar mass. Bounds are passed on as bounds.

Data set [1] in a line: Growth inhibition of human C99 cells after 72 hrs. It counts as functional. The conditions noted are these: C99, 72 h.
Data set [2] in a line: Growth inhibition of human OCUM1 cells after 72 hrs. The data set is classed as functional. Conditions: OCUM1, 72 h.
The next data set deals with THP-1. As to the kind of experiment: Growth inhibition of human THP1 cells after 72 hrs. It counts as functional. The conditions noted are these: THP-1, 72 h.
A further data set concerns LoVo. As to the kind of experiment: Growth inhibition of human LoVo cells after 72 hrs. The data set is classed as functional.
A short description of data set [3]: Aqueous solubility of compound. It counts as physicochemical. Conditions: buffer.
Data set [4] can be described thus: Oral bioavailability in CD-1 mouse at 3 mg/kg. The data set is classed as ADME, organism-based. Conditions: in vivo. In a few lines:
(§1)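 Female CD-1 mice (n = 3), single dosing: intravenous 1.0 mg/kg, or oral 3.0 mg/kg given as a suspension. Blood levels were followed over time to derive clearance, volume of distribution, elimination half-life, Cmax, Tmax, AUC0−∞, oral bioavailability and fraction absorbed.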

Data set [5] in a line: AUC (0 to infinity) in CD-1 mouse blood at 3 mg/kg, po. The data set is classed as ADME, organism-based. Set-up: dose 3 mg/kg, time infinity, route oral. The conditions noted are these: whole blood. In a few lines:
as §1

A short description of data set [6]: Fraction absorbed in CD-1 mouse at 3 mg/kg, po. It counts as ADME, organism-based. The conditions noted are these: in vivo, read-out: Fabs. Put shortly: as §1
The test system of the next data set is SW48. As to the kind of experiment: Growth inhibition of human SW48 cells after 72 hrs. The data set is classed as functional. Conditions: SW48, 72 h.
Data set [7] is described as follows: Intrinsic clearance in mouse liver microsomes. It counts as ADME, microsome. Conditions: read-out: CLH.
Data set [8] is described as follows: Apparent permeability from basolateral to apical side in human Caco2 cells at 10 uM after 2 hrs by LC-MS/MS analysis. It counts as ADME, cell-based. The conditions noted are these: Caco-2.
In a further data set the test system is NCI-H1437. As to the kind of experiment: Growth inhibition of human NCI-H1437 cells after 72 hrs. It counts as functional. The conditions noted are these: NCI-H1437, 72 h.
A further data set deals with OCI-LY19. As to the kind of experiment: Growth inhibition of human OCI-LY19 cells after 72 hrs. The conditions noted are these: OCI-LY19, 72 h. It counts as functional.
Data set [9] is described as follows: Volume of distribution in CD-1 mouse blood at 1 mg/kg, iv administered as bolus. It counts as ADME, organism-based. Conditions: whole blood. In a few lines: as §1
The target of another data set is T1, Peregrin (Homo sapiens, UniProt P55201).
T1 sequence (P55201 whole entry): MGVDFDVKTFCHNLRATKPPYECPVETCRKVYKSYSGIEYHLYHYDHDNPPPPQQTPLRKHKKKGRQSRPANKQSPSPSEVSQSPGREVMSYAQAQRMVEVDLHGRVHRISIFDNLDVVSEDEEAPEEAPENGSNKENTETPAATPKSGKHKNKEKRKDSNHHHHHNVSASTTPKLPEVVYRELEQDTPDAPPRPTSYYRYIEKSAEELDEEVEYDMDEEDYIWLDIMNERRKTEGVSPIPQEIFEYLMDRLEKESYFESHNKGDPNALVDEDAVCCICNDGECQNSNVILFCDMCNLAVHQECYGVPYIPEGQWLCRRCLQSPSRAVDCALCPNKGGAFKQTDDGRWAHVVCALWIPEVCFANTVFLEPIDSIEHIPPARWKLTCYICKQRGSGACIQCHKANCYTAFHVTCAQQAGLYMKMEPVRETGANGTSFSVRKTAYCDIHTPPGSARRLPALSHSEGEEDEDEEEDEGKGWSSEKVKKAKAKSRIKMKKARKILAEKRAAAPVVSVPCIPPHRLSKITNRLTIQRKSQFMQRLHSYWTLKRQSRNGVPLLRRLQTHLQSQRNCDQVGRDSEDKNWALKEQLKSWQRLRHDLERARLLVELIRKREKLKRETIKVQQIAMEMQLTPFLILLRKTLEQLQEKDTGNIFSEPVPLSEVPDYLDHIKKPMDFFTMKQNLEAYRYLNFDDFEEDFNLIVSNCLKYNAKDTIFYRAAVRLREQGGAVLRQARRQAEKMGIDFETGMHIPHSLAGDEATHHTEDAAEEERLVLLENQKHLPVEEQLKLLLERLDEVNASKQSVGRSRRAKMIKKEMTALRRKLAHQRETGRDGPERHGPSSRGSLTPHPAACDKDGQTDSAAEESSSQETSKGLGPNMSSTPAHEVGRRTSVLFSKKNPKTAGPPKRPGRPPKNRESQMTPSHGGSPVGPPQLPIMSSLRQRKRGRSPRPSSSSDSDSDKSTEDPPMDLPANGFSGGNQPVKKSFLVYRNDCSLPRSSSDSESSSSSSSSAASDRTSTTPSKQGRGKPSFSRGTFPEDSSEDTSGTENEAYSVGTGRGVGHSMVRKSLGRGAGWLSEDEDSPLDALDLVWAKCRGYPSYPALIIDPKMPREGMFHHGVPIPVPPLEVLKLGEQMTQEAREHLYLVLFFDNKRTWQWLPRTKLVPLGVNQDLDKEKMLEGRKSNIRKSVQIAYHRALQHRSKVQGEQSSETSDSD
Nature of the data set: Binding affinity to human BRPF1 by isothermal titration calorimetry. In a few lines: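 Titration of compound into BRPF1 bromodomain; binding heats recorded per injection, normalized enthalpies fitted by nonlinear least squares to a single-binding-site model to give KD, ΔH and TΔS.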

Data set [10] addresses E3 ubiquitin-protein ligase TRIM33 (Homo sapiens, UniProt Q9UPN9). Nature of the data set: Inhibition of human TRIM33 expressed in Escherichia coli BL21 after 1 hr by BROMOscan assay.
In data set [11] the target is Nucleosome-remodeling factor subunit BPTF (Homo sapiens, UniProt Q12830). Nature of the data set: Inhibition of human His tagged FALZ incubated for 30 mins followed by addition of biotinylated peptide and further incubation for 30 mins measured by AlphaScreen assay.
The next data set concerns the target CREB-binding protein (Homo sapiens, UniProt Q92793). As to the kind of experiment: Inhibition of human CREBBP expressed in Escherichia coli BL21 after 1 hr by BROMOscan assay.
In data set [12] the target is Bromodomain adjacent to zinc finger domain protein 2A (Homo sapiens, UniProt Q9UIF9). Nature of the data set: Inhibition of human BAZ2A expressed in Escherichia coli BL21 after 1 hr by BROMOscan assay.
In data set [13] the target is Transcription initiation factor TFIID subunit 1, TAF1 (Homo sapiens) (UniProt P21675). Nature of the data set: Inhibition of human His tagged TAF1 incubated for 30 mins followed by addition of biotinylated peptide and further incubation for 30 mins measured by AlphaScreen assay.
Data set [14] concerns the target SWI/SNF-related matrix-associated actin-dependent regulator of chromatin subfamily A member 2 (Homo sapiens, UniProt P51531). Nature of the data set: Inhibition of human SMARCA2A expressed in Escherichia coli BL21 after 1 hr by BROMOscan assay.

CREB-binding protein, sequence (Q92793 whole entry, the tested form may be a part): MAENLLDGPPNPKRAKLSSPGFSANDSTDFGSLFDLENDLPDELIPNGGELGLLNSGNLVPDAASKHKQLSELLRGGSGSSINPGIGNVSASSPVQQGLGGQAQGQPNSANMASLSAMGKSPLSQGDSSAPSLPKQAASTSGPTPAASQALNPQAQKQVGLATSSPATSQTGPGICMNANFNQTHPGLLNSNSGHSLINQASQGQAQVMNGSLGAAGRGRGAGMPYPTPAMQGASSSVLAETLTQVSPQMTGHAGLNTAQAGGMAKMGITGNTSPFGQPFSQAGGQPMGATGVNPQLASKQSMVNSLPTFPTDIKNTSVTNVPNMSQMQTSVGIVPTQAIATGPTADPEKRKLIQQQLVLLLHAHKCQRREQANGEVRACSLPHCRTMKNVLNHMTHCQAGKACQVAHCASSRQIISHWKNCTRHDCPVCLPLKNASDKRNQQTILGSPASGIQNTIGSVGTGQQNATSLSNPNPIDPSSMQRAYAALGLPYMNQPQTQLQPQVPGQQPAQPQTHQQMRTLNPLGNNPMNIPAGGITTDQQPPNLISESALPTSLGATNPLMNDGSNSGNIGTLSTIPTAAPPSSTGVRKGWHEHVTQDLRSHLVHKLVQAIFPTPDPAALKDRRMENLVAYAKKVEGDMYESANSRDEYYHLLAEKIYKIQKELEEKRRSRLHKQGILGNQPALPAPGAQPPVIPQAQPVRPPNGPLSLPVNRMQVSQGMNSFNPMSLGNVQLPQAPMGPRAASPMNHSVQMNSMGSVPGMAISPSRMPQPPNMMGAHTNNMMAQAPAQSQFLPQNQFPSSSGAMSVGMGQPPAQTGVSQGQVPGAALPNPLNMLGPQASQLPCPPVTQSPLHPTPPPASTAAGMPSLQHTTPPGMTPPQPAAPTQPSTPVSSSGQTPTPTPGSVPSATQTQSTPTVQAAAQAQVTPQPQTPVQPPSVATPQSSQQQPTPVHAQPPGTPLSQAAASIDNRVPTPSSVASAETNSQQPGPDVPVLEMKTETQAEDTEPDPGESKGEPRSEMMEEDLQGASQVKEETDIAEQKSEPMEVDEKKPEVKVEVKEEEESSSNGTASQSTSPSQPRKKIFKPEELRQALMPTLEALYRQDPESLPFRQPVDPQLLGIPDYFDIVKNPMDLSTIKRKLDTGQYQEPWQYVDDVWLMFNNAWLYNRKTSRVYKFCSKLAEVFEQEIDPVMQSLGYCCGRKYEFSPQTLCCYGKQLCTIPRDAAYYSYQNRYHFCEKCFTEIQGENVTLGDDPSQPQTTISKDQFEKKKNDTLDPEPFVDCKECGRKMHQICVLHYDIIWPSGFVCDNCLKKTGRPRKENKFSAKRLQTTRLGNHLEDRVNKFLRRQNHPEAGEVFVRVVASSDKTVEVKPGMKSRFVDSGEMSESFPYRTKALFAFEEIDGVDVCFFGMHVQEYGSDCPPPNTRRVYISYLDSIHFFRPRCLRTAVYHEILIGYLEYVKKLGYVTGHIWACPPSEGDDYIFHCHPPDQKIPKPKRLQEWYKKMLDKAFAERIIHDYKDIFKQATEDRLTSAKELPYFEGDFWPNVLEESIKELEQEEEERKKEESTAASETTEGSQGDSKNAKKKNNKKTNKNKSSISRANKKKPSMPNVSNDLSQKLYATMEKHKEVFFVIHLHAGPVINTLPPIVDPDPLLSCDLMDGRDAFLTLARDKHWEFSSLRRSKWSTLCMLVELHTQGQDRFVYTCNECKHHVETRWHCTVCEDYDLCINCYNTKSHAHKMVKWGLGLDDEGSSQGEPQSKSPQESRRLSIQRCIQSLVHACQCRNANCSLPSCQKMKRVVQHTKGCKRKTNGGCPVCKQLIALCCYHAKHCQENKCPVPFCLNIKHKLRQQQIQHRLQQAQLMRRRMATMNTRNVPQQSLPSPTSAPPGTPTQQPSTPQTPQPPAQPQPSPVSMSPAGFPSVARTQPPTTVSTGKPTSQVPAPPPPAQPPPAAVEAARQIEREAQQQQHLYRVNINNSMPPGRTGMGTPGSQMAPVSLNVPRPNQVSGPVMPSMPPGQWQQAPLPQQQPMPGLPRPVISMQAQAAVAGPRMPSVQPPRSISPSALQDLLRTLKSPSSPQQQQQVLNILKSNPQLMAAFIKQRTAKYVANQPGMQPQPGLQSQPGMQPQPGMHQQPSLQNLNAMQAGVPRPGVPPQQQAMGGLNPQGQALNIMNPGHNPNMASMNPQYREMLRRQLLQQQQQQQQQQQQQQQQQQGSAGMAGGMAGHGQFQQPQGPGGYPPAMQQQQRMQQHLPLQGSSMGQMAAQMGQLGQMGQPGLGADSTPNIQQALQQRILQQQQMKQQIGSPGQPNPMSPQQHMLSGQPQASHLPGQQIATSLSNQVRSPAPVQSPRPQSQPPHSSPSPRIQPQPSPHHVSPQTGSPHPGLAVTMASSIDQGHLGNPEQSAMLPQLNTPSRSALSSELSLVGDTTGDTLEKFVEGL
SWI/SNF-related matrix-associated actin-dependent regulator of chromatin subfamily A member 2, sequence (P51531 whole entry): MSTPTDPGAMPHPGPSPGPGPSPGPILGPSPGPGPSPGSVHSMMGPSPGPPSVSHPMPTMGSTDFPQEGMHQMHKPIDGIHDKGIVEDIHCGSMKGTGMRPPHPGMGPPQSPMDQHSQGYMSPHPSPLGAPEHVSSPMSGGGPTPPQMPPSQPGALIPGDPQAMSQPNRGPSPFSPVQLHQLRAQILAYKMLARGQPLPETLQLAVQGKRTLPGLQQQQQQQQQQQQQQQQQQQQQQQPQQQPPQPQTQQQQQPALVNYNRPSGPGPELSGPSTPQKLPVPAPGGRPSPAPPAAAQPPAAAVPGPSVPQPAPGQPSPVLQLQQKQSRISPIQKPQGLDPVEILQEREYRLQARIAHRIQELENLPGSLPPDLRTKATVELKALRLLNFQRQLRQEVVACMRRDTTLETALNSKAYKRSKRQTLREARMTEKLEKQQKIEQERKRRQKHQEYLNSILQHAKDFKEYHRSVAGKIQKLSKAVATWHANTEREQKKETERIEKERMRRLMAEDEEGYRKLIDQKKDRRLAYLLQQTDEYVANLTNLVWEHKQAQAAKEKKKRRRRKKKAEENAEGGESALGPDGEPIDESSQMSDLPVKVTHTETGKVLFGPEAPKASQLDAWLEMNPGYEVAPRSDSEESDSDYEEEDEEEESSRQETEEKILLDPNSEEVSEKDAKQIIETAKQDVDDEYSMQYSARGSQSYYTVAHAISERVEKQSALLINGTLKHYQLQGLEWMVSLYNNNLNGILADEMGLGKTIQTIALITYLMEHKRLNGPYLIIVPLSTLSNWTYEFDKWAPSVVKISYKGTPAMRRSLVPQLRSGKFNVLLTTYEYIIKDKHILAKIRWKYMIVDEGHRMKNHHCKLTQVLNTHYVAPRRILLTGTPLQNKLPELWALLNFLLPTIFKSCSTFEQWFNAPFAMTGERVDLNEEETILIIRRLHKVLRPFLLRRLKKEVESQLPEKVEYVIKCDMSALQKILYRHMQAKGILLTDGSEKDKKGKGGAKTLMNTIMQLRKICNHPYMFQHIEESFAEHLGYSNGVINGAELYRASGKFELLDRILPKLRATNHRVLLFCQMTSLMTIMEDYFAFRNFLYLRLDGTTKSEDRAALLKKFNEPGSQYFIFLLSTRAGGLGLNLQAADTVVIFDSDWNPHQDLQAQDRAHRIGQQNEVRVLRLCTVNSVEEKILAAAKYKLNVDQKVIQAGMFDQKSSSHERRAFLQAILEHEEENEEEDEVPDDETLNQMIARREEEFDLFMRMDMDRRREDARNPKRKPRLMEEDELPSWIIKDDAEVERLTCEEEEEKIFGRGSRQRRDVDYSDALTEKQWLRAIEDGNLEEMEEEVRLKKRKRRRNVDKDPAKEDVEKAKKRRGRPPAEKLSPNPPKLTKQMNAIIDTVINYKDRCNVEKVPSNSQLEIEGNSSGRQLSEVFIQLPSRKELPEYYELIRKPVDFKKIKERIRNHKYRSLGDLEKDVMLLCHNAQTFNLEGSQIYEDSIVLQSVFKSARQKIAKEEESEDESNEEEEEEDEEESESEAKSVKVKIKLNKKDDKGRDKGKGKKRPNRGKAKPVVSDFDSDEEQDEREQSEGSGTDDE
E3 ubiquitin-protein ligase TRIM33, sequence (Q9UPN9 whole entry): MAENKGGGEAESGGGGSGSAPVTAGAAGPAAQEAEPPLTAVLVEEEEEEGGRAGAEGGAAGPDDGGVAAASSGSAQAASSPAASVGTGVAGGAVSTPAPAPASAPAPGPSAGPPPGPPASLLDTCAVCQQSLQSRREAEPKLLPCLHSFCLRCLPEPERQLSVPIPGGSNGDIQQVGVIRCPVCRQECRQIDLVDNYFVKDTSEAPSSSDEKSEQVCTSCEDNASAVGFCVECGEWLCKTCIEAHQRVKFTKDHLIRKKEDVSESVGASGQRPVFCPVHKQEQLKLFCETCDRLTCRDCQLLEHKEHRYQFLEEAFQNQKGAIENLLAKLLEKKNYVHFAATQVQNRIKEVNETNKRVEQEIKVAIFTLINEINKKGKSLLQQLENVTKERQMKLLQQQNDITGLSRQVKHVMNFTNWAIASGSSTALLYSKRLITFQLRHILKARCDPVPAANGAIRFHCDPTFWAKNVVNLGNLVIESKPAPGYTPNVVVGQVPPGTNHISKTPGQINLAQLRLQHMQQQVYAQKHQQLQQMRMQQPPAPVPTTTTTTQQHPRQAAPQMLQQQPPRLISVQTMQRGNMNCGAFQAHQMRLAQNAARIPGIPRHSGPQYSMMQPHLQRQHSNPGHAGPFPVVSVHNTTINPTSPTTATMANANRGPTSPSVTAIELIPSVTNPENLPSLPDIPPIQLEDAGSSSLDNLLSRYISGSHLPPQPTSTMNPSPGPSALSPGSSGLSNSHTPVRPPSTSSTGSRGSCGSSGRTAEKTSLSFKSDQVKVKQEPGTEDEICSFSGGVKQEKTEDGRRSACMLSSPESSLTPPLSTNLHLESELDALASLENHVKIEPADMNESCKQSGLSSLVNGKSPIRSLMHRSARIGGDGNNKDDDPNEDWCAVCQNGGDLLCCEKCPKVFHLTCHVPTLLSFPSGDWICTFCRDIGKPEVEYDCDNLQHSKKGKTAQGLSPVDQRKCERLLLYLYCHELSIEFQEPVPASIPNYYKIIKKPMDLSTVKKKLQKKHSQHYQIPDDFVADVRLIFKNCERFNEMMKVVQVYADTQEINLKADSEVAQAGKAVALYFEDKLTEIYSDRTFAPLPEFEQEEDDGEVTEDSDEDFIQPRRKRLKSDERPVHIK

In the case of `Cc1cc2cc(NS(=O)(=O)c3ccc(C#N)cc3)ccc2n(C)c1=O`, the concentration for 50% growth inhibition (GI50) was 1 to 10 µM in data set [1]; 1 to 10 µM in data set [2]; 5.7 µM in the data set with THP-1; 1 to 10 µM in the data set on LoVo; 1 to 10 µM in the data set with SW48; 1 to 10 µM with NCI-H1437. The molecule also displayed a GI50 with OCI-LY19 of 1 to 10 µM. Besides, the solubility in data set [3] is 100 µM (≈ 35.3 µg/mL). In [4], this molecule yielded a bioavailability of 49%. Also, the AUC(0-inf) in data set [5] is 5700 ng·h/mL. Also, the Fa in data set [6] was determined as 51%. Besides, in data set [7], the microsomal CLint came out at 14 µL/min/mg. For the same molecule, the Papp B→A at 2 h, 10 µM in [8] came to 50 ×10⁻⁶ cm/s. In [9], this molecule displayed a volume of distribution (Vd) of 0.7 L/kg. The same molecule gave a pKd at Peregrin of 7.40.
Turning to `CCc1cc2cc(NS(=O)(=O)c3ccc(C#N)cc3)ccc2n(CC)c1=O`, the pIC50 was under 4.00 in [10]; under 4.70 in data set [11]; under 4.00 on CREB-binding protein; under 4.00 in data set [12]; under 4.70 in data set [13]; 4.11 in [14].
